Rows were chosen to be rich in hits. Some 0.4% of all compounds tested hit in one or more screens of this group.
TbMetRS inhib: blocks T. brucei methionyl-tRNA synthetase activity | purified T. brucei MetRS, ATP depletion, Kinase-Glo luminescence | inhibition, % at 11.9 µM | 360,000 tested, 0.4% active | AID 624268;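 active means inhibition above a per-plate cutoff of the control wells' mean inhibition plus 3 SD, cut at about 5.5% in these data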;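 further: 0% = DMSO wells median and 100% = median of wells with control inhibitor compound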
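Dosing: 11.9 µM single point; system: parasite MetRS enzyme; technique: luminescence of leftover ATP; times: 15 min enzyme-compound preincubation, 2 h reaction, 10 min detection, 25 °C; replicates: each compound tested once; read-out basis: percent inhibition relative to median high and low control wells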
ERp5 inh: inhibitors of human ERp5. AID 651711. ERp5 insulin aggregation, absorbance 650 nm, 90 min. inhibition, % at 9.99 µM. Q15084. 350,000 tested, 0.05% active;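 active means mean replicate inhibition above about 25%, with every replicate also reaching it, limit read from the data, passing the limit was not always enough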
Target sequence (Q15084 whole entry, looked up): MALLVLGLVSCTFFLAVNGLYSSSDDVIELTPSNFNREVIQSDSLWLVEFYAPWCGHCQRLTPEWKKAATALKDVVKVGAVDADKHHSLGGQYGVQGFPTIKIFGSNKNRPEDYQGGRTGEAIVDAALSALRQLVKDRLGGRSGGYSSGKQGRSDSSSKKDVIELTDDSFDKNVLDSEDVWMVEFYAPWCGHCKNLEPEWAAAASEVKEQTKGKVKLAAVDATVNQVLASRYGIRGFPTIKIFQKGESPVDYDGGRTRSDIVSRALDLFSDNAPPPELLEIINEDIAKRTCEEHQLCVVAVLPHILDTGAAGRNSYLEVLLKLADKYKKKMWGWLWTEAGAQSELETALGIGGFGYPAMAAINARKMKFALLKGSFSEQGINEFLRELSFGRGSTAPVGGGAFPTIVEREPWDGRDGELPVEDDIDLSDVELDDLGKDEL
PDI inh: PDI (human) enzyme inhibition; PDI insulin aggregation turbidity, A650, 90 min; AID 588391; 350,000 tested, 0.052% active; inhibition, % at 10 µM; P07237;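 active means mean inhibition across replicates of 30% or more, whatever share of single replicates reach that level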
* = called active by the depositor; . = no result shown; ! = not active in a repeat.

SMILES	TbMetRS inhib	ERp5 inh	PDI inh
CCOc1cccc(-c2c(C(=O)N/N=C/c3ccc(C)o3)nnn2-c2nonc2N)c1	-0.4	26.7*	3.8
COc1ccc(/C=C2\CN(Cc3ccccc3)C/C(=C\c3ccc(OC)c(O)c3)C2=O)cc1O	0.5	-0.1	54.5*
C[C@@H]1CN([C@H](C)CO)C(=O)c2cc(NC(=O)Nc3ccc(F)cc3)ccc2O[C@@H]1CN(C)Cc1ccc(C(=O)O)cc1	.	-3.3	.
O=C(NC1CCCC1)N1CC(=O)N2[C@H](CO)[C@@H](c3ccc(-c4cccc(F)c4)cc3)[C@@H]2C1	.	-2.2	.
C[C@H](CO)N1C[C@H](C)[C@H](CN(C)C(=O)Nc2ccc(F)cc2)Oc2ccc(N(C)C)cc2CC1=O	.	6.7	.
CC(C)NC(=O)N(C)C[C@H]1Oc2c(NC(=O)CCCCCC(=O)Nc3ccccc3N)cccc2C(=O)N([C@H](C)CO)C[C@H]1C	.	-3.1	.
C[C@@H]1CN([C@@H](C)CO)S(=O)(=O)c2ccc(-c3cccc(F)c3)cc2O[C@@H]1CN(C)CC1CC1	.	4.5	.
COc1ccccc1-c1cnc2c(c1)C(=O)N([C@@H](C)CO)C[C@H](C)[C@H](CN(C)C(C)=O)O2	.	-1.5	.
CCN(CC)C(=O)CSc1nnc([C@H](Cc2c[nH]c3ccccc23)NC(=O)OC(C)(C)C)o1	-0.9	.	55.7*
CCC(=O)N1CC2(CCN(Cc3ccc(F)cc3)CC2)c2c(n(C)c3cc(OC)ccc23)[C@H]1CO	.	9.0	.
CC(=O)NC(Cc1c[nH]c2ccccc12)C(=O)OCC(=O)N1CCN(S(=O)(=O)c2ccc(Cl)cc2)CC1 (configuration not stated)	-0.3	-8.5	31.6*
COc1ccc(-c2ccc3c(c2)[C@@H]2[C@@H](CCN2C(=O)c2ccc4c(c2)OCO4)[C@@H](CO)N3C)cc1	.	-2.4	.
COCCNC(=O)C[C@@H]1C[C@@H]2c3cc(NC(=O)NC4CCCC4)ccc3O[C@@H]2[C@H](CO)O1	.	13.6	.
COC(=O)CCC(=O)NNC(=O)CCCOc1ccc(Cl)cc1Cl	3.0	.	-0.1
O=C(C[C@H]1CC[C@@H]2[C@H](COC[C@@H](O)CN2Cc2ccccc2F)O1)N1CCc2ccccc2C1	.	-2.2	.
COCC(=O)N1C[C@@H](C)[C@@H](OC)CN(C)C(=O)c2cc(NC(=O)c3ccccc3)ccc2OC[C@@H]1C	.	-1.9	.
O=C(NCc1ccccc1)C1=C[C@@H](c2ccc(C(F)(F)F)cc2)C[C@@H](OCCCCO)O1	-0.2	3.7	0.8
CN1CCN(Cc2nc3ccccc3c(=O)n2Cc2nc(-c3ccc4ccccc4c3)cs2)CC1	0.0	12.9	43.8*!
Cc1ccc(S(=O)(=O)N(C)C)cc1NC(=O)COC(=O)C1(c2ccccc2)CC1	-0.6	27.8*	-2.6
Cc1ccc(C)c(NC(=O)NNC(=O)c2cc3occc3[nH]2)c1	4.1	2.5	-12.9
CC(C)C#Cc1cnc2c(c1)C(=O)N([C@@H](C)CO)C[C@@H](C)[C@H](CN(C)C(=O)c1ccccc1F)O2	.	32.2*	.
CCOc1ccc(/C=C2/SC(=S)N(C(C(=O)O)c3ccccc3)C2=O)cc1OCC (configuration not stated)	0.8	-8.3	14.7
CC(C)NC(=O)Nc1ccc2c(c1)C(=O)N([C@@H](C)CO)C[C@@H](C)[C@@H](CN(C)C(=O)Nc1ccccc1)OCCCC[C@@H](C)O2	.	-4.1	.
Cc1ccc(CNC(=O)COC(=O)CCCOc2ccc(Cl)cc2Cl)cc1	-0.1	-3.5	-0.2
CC(C)NC(=O)N(C)C[C@@H]1OCCCC[C@H](C)Oc2ccc(NC(=O)c3ccccc3)cc2C(=O)N([C@H](C)CO)C[C@H]1C	.	1.9	.
SMILES	TbMetRS inhib	ERp5 inh	PDI inh
Cc1cc(Cl)c(OCCCn2ccnc2)c(Br)c1	0.0	-6.8	-4.7
C[C@@H]1CN([C@@H](C)CO)C(=O)c2cc(Br)cnc2O[C@H]1CN(C)Cc1ccccc1	.	-8.5	.
CCN(c1ccccc1)S(=O)(=O)c1ccc(OC)c(NC(=O)c2c(C)noc2C)c1	-0.6	27.4*	1.5
C[C@@H]1CN([C@@H](C)CO)C(=O)c2cc(Br)cnc2O[C@H]1CN(C)Cc1cccc(F)c1	.	36.9*!	.
O=C1c2c(O)cc(O)cc2O[C@H](c2ccc(O)c(O)c2)[C@H]1O	0.6	-0.6	7.2
C[C@@H](CN1C2=NC[C@H](Cc3ccc(O)cc3)N2C[C@H]1Cc1ccc(O)cc1)NC(=O)CCC1CCCCC1	-0.3	-1.4	47.4*
CCCN(C)C[C@@H]1OCCCC[C@@H](C)Oc2ccc(NC(=O)NC(C)C)cc2C(=O)N([C@@H](C)CO)C[C@@H]1C	.	2.4	.
